JMJD2C inh: human JMJD2C demethylase inhibition | 330,000 tested, 0.069% active | Q9H3R0 | inhibition, % at 2.35 µM | GST-JMJD2C(1-420) H3K9me3 demethylation, DELFIA europium | AID 2099;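 active = more than half of a compound's replicate wells show inhibition beyond 50%, single wells judged on their own value; inconclusive = some, but no more than half, of replicates pass 50% inhibition; inactive = no replicate passes 50% inhibition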;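 also: signal counts dimethyl H3K9 product captured on neutravidin plate; 0% = median of DMSO wells and 100% = 0.3 times that DMSO median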
Target sequence (Q9H3R0 1-420 limits assumed): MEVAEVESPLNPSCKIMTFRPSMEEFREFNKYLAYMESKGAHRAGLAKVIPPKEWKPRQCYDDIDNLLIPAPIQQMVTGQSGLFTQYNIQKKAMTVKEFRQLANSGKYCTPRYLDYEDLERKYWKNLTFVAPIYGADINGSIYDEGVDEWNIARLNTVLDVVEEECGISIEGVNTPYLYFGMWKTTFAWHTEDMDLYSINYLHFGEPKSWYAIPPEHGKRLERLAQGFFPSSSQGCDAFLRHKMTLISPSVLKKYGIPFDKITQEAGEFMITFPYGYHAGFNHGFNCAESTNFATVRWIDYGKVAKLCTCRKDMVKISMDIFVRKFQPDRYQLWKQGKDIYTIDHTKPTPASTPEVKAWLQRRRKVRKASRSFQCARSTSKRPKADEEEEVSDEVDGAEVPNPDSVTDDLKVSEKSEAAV
Hep lipid drop: modulators of hepatic lipid droplet formation. AML12 mouse hepatocytes, oleate lipid droplets, BODIPY imaging. inhibition, % at 6.5 µM. 240,000 tested, 0.4% active;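 active = lipid droplet intensity inhibited by at least 50%, with more than 500 cells counted; inconclusive = wells with under 300 cells, treated as cytotoxic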
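Technique: fluorescence imaging, 20x objective, two fields per well / Assay system: AML12 hepatocytes (mouse) / Measure: % inhibition of lipid droplet signal / Doses: 6.5 µM single-point dosing / Incubation: overnight exposure / Reagent: 100 µM oleic acid challenge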
aDG glyco up: increases alpha dystroglycan glycosylation. AID 624168. 360,000 tested, 0.22% active. Pro5-aDG cells, alpha-DG glycosylation AlphaScreen (IIH6); 0% Pro5, 100% B10-LARGE cell signal. activation, % at 10 µM;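 active = activation of at least 8% versus controls, or a plate z-score of at least 8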;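 also: Pro5 are CHO cells carrying HIG-tagged alpha-DG that lacks glycosylation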
GC-B act: GC-B (human) receptor activation. HEK293-GC-B cells, CNP EC30, cGMP TR-FRET; 0% at EC30 CNP, 100% saturating CNP. 370,000 tested, 0.11% active. activation, % at 10 µM. AID 1920062;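 active = activation at 10 µM reaching about 35% in either raw or pattern-adjusted values, limit read from the data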
GC-A act: GC-A (human) enzyme activation; P16066; HEK293 GC-A cells, cGMP TR-FRET, EC30 ANP; 0% at EC30 ANP, 100% saturating ANP; activation, % at 10 µM; 370,000 tested, 0.14% active; AID 1671463; in the data active = activation above about 40%
GRIN3A LBD mod: modulators (binders) of human NR3A ligand-binding domain; Tm shift relative to glycine control, % at 25 µM; 340,000 tested, 2.5% active; NR3A LBD differential scanning fluorimetry, Tm shift; 0% = protein alone, 100% = glycine-bound protein;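 active = melting temperature shift of at least 10% of the positive control shift, at one fixed dose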
Starred values were filed as active, the others as inactive; ? = inconclusive; . = no result shown. Hits are enriched below; roughly 3% of the tested compounds scored in any of these assays.

SMILES	JMJD2C inh	Hep lipid drop	aDG glyco up	GC-B act	GC-A act	GRIN3A LBD mod
CC1CN(S(=O)(=O)c2ccc(NC(=O)c3cc(-c4ccccc4O)n[nH]3)cc2)CC(C)O1 (stereo unspecified)	-8	.	1	-10	-12	36*
CCC(=O)Nc1ccc(Cl)c(NC(=S)NC(=O)c2cc3ccccc3o2)c1	7	-12	0	-1	3	25*
COc1ccccc1/C=C/C(=O)OCC(=O)c1c[nH]c2ccccc12	-1	.	1	1	6	11*
O=C(NCc1cccc2ccccc12)C1CCCN(c2nc3ccccc3o2)C1 (stereo unspecified)	.	.	.	6	-1	.
O=C(OCc1cn(Cc2c(F)cccc2F)nn1)N1CCOCC1	.	.	.	-2	0	.
C=CCNC(=O)N1CCC(c2nc3ccc(Cl)cc3[nH]2)CC1	.	.	.	-10	0	.
Cc1cccc(C(=O)Nc2ccc(C(=O)Nc3ccc(O)cc3)cc2)c1	8	0	0	-8	-3	38*
Nc1ccc(C(=O)N2CCCC2)cc1	159	-2	0	3	1	1
Cc1ccc2oc(-c3ccc(NC(=O)c4ccc5c(c4)OCO5)cc3)nc2c1	-9	0	0	1	6	22*
O=C(Nc1ccc(S(=O)(=O)Nc2ncccn2)cc1)c1ccccc1NS(=O)(=O)c1ccc(F)cc1	8	0	0	2	1	-1
CCCCCCCCN1C(=O)[C@@H](CC(=O)NCc2cccs2)C[C@@]2(C(=O)OC)C1=C[C@H](C(C)C)O[C@@H]2C1CC1	.	.	.	4	2	.
COc1ccc(/C=C/C(=O)OCC(=O)NCCCc2ccccc2)cc1OC	0	.	0	-7	-2	-2
COc1ccc(NC(=O)COc2ccc(C)cc2)c([N+](=O)[O-])c1	0	13	.	1	0	13*
CCn1nc(C)c(CN2CCC(C(=O)Nc3cccc(-c4cccc(F)c4)c3)CC2)c1C	-9	-1	8.0*	2	6	0
Cc1ccc(CN[C@@H]2CC[C@@]34CCCN3C(=O)CCC[C@H]4C2)cc1	.	.	.	2	2	.
CS(=O)(=O)c1ccc2nc(NC(=O)c3ccc(NS(=O)(=O)c4ccc(F)c(F)c4)cc3)sc2c1	-1	-15	2	2	3	24*
CCCC(C)NC(=O)CC1Oc2ccccc2NC1=O (stereo unspecified)	.	.	.	-12	2	.
O=[N+]([O-])c1ccc(N2CCN(S(=O)(=O)c3cnc[nH]3)CC2)cc1	-1	-6	0	2	-1	10*
COc1ccc2c(Cl)c(C(=O)N/N=C/c3ccc4c(c3)OCO4)sc2c1	-2	.	0	-6	-3	19*
COc1ccc(/C=C/C(=O)c2ccc(OC)cc2OC)cc1	2	-13	0	-4	-2	-1
O=C(O)COc1ccc(NC(=O)c2ccc(NC(=O)c3ccco3)cc2)cc1	8	-6	0	-3	-2	-5
O=C(Nc1ccc(S(=O)(=O)N2CCOCC2)cc1)c1nn(-c2ccc(F)cc2)ccc1=O	6	-3	0	-3	-1	-1
CCOC(=O)c1c(N)sc(C(=O)N(C)C)c1C	5	.	0	4	-1	11*
CCOC(=O)c1c(C)[nH]c(C)c1C(=O)COC(=O)c1cccc(S(=O)(=O)NC)c1	6	.	0	7	-3	0
COc1ccc(Br)cc1/C=C/C(=O)Nc1ccc(C)cc1	1	-2	4	1	7	20*
SMILES	JMJD2C inh	Hep lipid drop	aDG glyco up	GC-B act	GC-A act	GRIN3A LBD mod
CCCCN1CCN(C(=O)C2CCN(S(=O)(=O)c3ccc4[nH]c(=O)oc4c3)CC2)CC1	.	.	.	4	-1	.
N#Cc1c(N)nc(-c2ccccc2)nc1-c1ccccc1	-4	.	0	4	1	10*
O=C(Nc1ccc(F)cc1)Nc1ccc2c(c1)CCC2	-8	-12	1	1	3	8
C=CCOc1ccc(/C=N/NC(=O)c2c(C)nc3ccc(Cl)cn23)cc1	-9	1	0	-5	-2	-2
O=C(Nc1ccc(Nc2ccccc2)cc1)c1ccc(Cl)cc1	9	.	0	-4	7	32*
CN(C)c1ccc(C(C(=O)NCc2ccccc2)N(Cc2cccnc2)C(=O)c2snc(C(N)=O)c2N)cc1 (stereo unspecified)	-11	-17	0	3	-2	-3
Cc1cc(C#Cc2c(-c3ccccc3)n(C)c3ccccc23)ccc1F	-13	.	0	2	-2	-9

Bioassay records (PubChem BioAssay)
